≈ marks a conversion by molar mass, not a printed value. Calls of active or inactive are those of the source. The calls are words filed in the database; no cut-off is given here.
What was measured:
[1] = Dissociation constant, pKa of the compound; assay type: physicochemical
[2] = Drug excretion in rat bile assessed as phase 2 glucuronide metabolite; assay type: ADME
Rattus norvegicus [3] = assay: Analgesic activity in monoiodoacetic acid-induced joint pain rat model assessed as inhibition of differential weight bearing capacity at 1 mg/kg, po bid for 5 days starting 20 days post MIA challenge relative to vehicle treated control; assay type: functional, organism-based; design: dose 1 mg/kg
Procedure, shortened: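 MIA knee-joint pain model in rats; repeat oral dosing at 1.0 mg/kg bid for 5 days. Incapacitance efficacy was compared between day 1 and day 5, and plasma exposures were monitored over the period.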

CYP3A4 = CYP3A4 (Homo sapiens, UniProt P08684); assay: Drug metabolism assessed as human CYP3A4-mediated oxidative compound turnover; assay type: ADME; details: recombinant enzyme, read-out: Drug metabolism
CYP3A4, sequence (P08684 whole entry, canonical isoform): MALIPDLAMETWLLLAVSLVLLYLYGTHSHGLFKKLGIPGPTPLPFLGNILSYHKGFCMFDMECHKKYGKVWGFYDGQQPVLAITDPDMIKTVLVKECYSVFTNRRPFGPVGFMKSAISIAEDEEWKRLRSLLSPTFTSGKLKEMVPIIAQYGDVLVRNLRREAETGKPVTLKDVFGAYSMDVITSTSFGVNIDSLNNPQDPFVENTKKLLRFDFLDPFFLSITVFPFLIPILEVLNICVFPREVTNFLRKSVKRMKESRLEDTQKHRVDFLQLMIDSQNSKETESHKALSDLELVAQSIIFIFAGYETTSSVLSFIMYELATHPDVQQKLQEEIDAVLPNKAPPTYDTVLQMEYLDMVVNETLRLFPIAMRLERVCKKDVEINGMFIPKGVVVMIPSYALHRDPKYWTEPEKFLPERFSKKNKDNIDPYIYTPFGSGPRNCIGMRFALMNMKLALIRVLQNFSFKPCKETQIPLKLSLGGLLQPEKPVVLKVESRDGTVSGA
Procedure, shortened: (§1)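 Oxidative turnover was assessed with recombinant human P450 enzymes to identify which isoforms contribute to metabolite formation.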

Cytochrome P450 2C9 = Cytochrome P450 2C9 (Homo sapiens, UniProt P11712); assay: Effect on CYP2C9 (unknown origin) up to 10 uM; assay type: ADME
Cytochrome P450 2C9, sequence (P11712 whole entry): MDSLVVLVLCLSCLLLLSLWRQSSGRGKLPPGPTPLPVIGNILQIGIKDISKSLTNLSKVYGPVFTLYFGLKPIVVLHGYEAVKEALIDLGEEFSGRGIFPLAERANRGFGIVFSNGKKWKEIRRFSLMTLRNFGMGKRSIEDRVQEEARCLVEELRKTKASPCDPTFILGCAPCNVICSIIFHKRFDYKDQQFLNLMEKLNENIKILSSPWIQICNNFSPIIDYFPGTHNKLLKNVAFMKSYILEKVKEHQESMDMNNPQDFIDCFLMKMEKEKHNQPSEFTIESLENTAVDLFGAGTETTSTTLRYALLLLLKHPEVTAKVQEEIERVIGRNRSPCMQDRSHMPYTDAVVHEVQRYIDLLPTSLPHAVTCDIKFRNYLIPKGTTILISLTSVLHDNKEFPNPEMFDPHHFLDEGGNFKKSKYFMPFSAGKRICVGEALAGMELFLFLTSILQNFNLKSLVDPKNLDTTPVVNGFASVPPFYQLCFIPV

Rattus norvegicus [4] = assay: Analgesic activity in monoiodoacetic acid-induced joint pain rat model assessed as inhibition of differential weight bearing capacity at 1 mg/kg, po administered 20 days post MIA challenge co-administered with 3 mg/kg SR-144528 relative to vehicle treated control; assay type: functional, organism-based
Procedure, shortened: (§2)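 Rats got 0.3 mg MIA intra-articular into the right knee and saline into the left on day 0. On day 20 they were randomized and dosed po with vehicle (1% CMC in water with 0.25% Tween 80), agonist 1 mg/kg, SR-144528 3 mg/kg, or antagonist given 30 min before agonist. Incapacitance (differential hind-limb weight bearing) was read 2 h after agonist; n = 6/group; Dunnett's test versus vehicle.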

[5] = Aqueous solubility of the compound at pH 6.5; assay type: physicochemical
Procedure, shortened: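 Aqueous solubility measured at pH 6.5.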

Cytochrome P450 3A4 = Cytochrome P450 3A4 (Homo sapiens, UniProt P08684); assay: Effect on CYP3A4 (unknown origin) up to 10 uM; assay type: ADME
Cytochrome P450 3A4, sequence (P08684 whole entry): as the sequence (P08684 whole entry, canonical isoform) above

[6] = Half life in Beagle dog at 1 mg/kg, po; assay type: ADME, organism-based, Canis lupus familiaris; design: dose 1 mg/kg, route oral; details: in vivo
Procedure, shortened: (§3)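 Plasma PK after intravenous and oral dosing at 1 mg/kg each route; male Sprague-Dawley rats and male Beagle dogs. Clearance and steady-state volume from the iv leg, half-life and bioavailability from the po leg.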

[7] = Clearance in Sprague-Dawley rat at 1 mg/kg, iv; assay type: ADME, organism-based; design: dose 1 mg/kg, route intravenous; details: in vivo
Rattus norvegicus [8] = assay: Analgesic activity in monoiodoacetic acid-induced joint pain rat model assessed as inhibition of differential weight bearing capacity at 5 mg/kg, po measured 2 hrs after compound dose on day 12 post MIA challenge relative to vehicle treated control; assay type: functional, organism-based; design: dose 5 mg/kg
Procedure, shortened: (§4)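 MIA knee-joint pain in rats; oral doses of 0.1, 0.3 and 1 mg/kg, with diclofenac 5 mg/kg po as comparator. Differential hind-limb weight bearing was measured by incapacitance tester on day 12 post MIA, 2 h after dosing; n = 5/group; Student's t-test versus vehicle. ED50 was derived from the dose response.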

[9] = Volume of distribution at steady state in Sprague-Dawley rat at 1 mg/kg, iv and 1 mg/kg, po; assay type: ADME, organism-based; details: in vivo, read-out: Vdss; procedure, shortened: as §3
Cytochrome P450 2D6 = Cytochrome P450 2D6 (Homo sapiens, UniProt P10635); assay: Effect on CYP2D6 (unknown origin) up to 10 uM; assay type: ADME
Cytochrome P450 2D6, sequence (P10635 whole entry): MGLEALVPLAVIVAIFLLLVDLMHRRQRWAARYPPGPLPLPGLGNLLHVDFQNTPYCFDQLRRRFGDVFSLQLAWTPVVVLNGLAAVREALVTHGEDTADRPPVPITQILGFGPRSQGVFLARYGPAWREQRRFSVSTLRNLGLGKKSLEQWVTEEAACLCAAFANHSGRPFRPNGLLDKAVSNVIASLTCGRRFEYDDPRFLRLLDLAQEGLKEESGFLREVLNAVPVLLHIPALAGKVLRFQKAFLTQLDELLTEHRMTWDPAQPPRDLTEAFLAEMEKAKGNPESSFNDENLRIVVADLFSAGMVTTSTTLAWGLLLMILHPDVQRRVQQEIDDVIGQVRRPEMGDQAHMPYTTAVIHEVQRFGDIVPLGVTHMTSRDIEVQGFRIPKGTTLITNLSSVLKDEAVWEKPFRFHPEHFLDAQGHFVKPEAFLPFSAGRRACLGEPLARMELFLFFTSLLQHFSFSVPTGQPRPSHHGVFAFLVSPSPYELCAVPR

[10] = Drug metabolism in dog liver microsomes at 2 uM after 0.5 hr by LC/MS/MS analysis; assay type: ADME, Canis lupus familiaris; details: read-out: Drug metabolism
[11] = Cmax in Beagle dog at 1 mg/kg, iv and 1 mg/kg, po; assay type: ADME, organism-based, Canis lupus familiaris; details: in vivo; procedure, shortened: as §3
[12] = AUC in Sprague-Dawley rat at 1 mg/kg, iv and 1 mg/kg, po; assay type: ADME, organism-based; details: plasma; procedure, shortened: as §3
Rattus norvegicus [13] = assay: Analgesic activity in monoiodoacetic acid-induced joint pain rat model assessed as inhibition of differential weight bearing capacity at 1 mg/kg, po administered 20 days post MIA challenge relative to vehicle treated control; assay type: functional, organism-based; design: dose 1 mg/kg; procedure, shortened: as §2
Cannabinoid receptor 1 [14] = target: T1, Cannabinoid receptor 1 (Homo sapiens, UniProt P21554); assay: Agonist activity at human CB1 receptor expressed in Sf9 cells by [35S]-GTPgammaS binding assay; assay type: functional
T1 sequence (P21554 whole entry): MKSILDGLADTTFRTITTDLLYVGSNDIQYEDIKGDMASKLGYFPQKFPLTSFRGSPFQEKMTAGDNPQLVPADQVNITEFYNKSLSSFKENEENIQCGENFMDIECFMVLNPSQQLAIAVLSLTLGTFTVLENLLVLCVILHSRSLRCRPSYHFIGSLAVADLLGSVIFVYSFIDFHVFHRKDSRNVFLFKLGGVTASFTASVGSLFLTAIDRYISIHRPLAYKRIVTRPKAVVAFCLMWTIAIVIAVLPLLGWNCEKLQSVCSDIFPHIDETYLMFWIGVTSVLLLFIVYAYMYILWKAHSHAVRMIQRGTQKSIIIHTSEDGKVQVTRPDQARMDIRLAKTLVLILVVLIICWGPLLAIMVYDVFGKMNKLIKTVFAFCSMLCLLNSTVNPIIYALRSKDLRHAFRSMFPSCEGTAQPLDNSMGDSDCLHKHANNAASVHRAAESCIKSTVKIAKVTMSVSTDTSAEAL

[15] = Volume of distribution at steady state in Beagle dog at 1 mg/kg, iv and 1 mg/kg, po; assay type: ADME, organism-based, Canis lupus familiaris; details: in vivo, read-out: Vdss; procedure, shortened: as §3
[16] = Drug excretion in rat bile assessed as sulfate metabolite; assay type: ADME
CYP2C9 = CYP2C9 (Homo sapiens, UniProt P11712); assay: Drug metabolism assessed as human CYP2C9-mediated compound turnover; assay type: ADME; details: recombinant enzyme, read-out: Drug metabolism; procedure, shortened: as §1
CYP2C9, sequence (P11712 whole entry): as the sequence (P11712 whole entry) above

[17] = Half life in Sprague-Dawley rat at 1 mg/kg, po; assay type: ADME, organism-based; design: dose 1 mg/kg, route oral; details: in vivo; procedure, shortened: as §3
CYP1A2 = target: T2, CYP1A2 (Homo sapiens, UniProt P05177); assay: Drug metabolism assessed as human CYP1A2-mediated compound turnover; assay type: ADME; details: recombinant enzyme, read-out: Drug metabolism; procedure, shortened: as §1
T2 sequence (P05177 whole entry): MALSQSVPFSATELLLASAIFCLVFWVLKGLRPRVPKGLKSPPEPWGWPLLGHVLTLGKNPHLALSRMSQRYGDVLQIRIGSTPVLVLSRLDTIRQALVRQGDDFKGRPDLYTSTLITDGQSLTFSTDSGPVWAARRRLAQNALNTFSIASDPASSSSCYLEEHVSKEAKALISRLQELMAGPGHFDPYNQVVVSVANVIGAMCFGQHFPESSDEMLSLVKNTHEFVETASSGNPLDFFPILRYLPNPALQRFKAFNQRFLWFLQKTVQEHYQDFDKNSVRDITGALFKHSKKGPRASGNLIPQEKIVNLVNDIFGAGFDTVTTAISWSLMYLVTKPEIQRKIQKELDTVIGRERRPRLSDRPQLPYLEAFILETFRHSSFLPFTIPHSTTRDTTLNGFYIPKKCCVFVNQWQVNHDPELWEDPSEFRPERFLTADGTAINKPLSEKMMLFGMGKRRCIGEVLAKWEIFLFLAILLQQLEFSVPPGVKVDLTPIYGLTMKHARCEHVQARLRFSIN

[18] = Drug metabolism in human liver microsomes at 2 uM after 0.5 hr by LC/MS/MS analysis; assay type: ADME; details: read-out: Drug metabolism
[19] = Lipophilicity, log P of the compound; assay type: physicochemical; details: octanol/water
[20] = Drug excretion in rat urine assessed as phase 2 glucuronide metabolite; assay type: ADME
[21] = Clearance in Beagle dog at 1 mg/kg, iv; assay type: ADME, organism-based, Canis lupus familiaris; design: dose 1 mg/kg, route intravenous; details: in vivo
MDCK = assay: Permeability across MDCK cells expressing human P-gp; assay type: ADME, cell-based, Canis lupus familiaris; details: dog
Procedure, shortened: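 Bi-directional permeability was measured across an MDCK line expressing human P-gp to test whether the compound is a P-gp substrate.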

[22] = Drug excretion in rat urine assessed as sulfate metabolite; assay type: ADME
Rattus norvegicus [23] = organism: Rattus norvegicus; assay: Inhibition of GABA gated chloride channel in rat cortex at 10 uM by radioligand binding assay
Procedure, shortened: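 Radioligand binding to GABA-gated chloride channels from rat, run by an outside contract lab.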

[24] = Cmax in Sprague-Dawley rat at 1 mg/kg, iv and 1 mg/kg, po; assay type: ADME, organism-based; details: in vivo; procedure, shortened: as §3
[25] = AUC in Beagle dog at 1 mg/kg, iv and 1 mg/kg, po; assay type: ADME, organism-based, Canis lupus familiaris; details: plasma; procedure, shortened: as §3
Cytochrome P450 1A2 = target: T3, Cytochrome P450 1A2 (Homo sapiens, UniProt P05177); assay: Effect on CYP1A2 (unknown origin) up to 10 uM; assay type: ADME
T3 sequence (P05177 whole entry): T2 sequence (P05177 whole entry)

[26] = Drug metabolism in rat liver microsomes at 2 uM after 0.5 hr by LC/MS/MS analysis; assay type: ADME; details: read-out: Drug metabolism
Rattus norvegicus [27] = assay: Analgesic activity in monoiodoacetic acid-induced joint pain rat model assessed as inhibition of differential weight bearing capacity compound administered orally post MIA challenge measured 2 hrs after compound dose on day 12 post MIA challenge relative to vehicle treated control; assay type: functional; details: po; procedure, shortened: as §4
[28] = Oral bioavailability in Beagle dog at 1 mg/kg; assay type: ADME, organism-based, Canis lupus familiaris; details: in vivo; procedure, shortened: as §3
Cannabinoid receptor 2 [29] = target: T4, Cannabinoid receptor 2 (Homo sapiens, UniProt P34972); assay: Agonist activity at human CB2 receptor expressed in CHO cells by [35S]-GTPgammaS binding assay relative to control; assay type: functional, cell-based
T4 sequence (P34972 whole entry): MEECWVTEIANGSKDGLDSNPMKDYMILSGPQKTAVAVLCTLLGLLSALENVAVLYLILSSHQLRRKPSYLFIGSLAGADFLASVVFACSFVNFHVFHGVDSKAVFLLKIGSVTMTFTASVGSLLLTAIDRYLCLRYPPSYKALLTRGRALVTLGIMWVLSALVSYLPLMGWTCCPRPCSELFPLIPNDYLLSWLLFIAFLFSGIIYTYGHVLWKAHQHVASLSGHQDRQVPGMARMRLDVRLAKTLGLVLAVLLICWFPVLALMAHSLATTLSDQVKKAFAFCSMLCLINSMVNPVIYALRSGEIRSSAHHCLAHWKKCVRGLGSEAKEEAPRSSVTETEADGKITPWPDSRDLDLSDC

Cannabinoid receptor 2 [30] = target: T4, Cannabinoid receptor 2; assay: Agonist activity at human CB2 receptor expressed in CHO cells by [35S]-GTPgammaS binding assay; assay type: functional, cell-based
Rattus norvegicus [31] = assay: Toxicity in rat assessed as hypothermia up to 30 mg/kg, po; assay type: organism-based; design: dose 30 mg/kg, route oral; details: in vivo
Procedure, shortened: (§5)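 Rats were dosed orally up to 30 mg/kg and checked for hypothermia and for rotorod performance. CP-55,940 0.5 mg/kg ip served as positive control.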

Rattus norvegicus [32] = assay: Toxicity in rat assessed as behavioral impairment up to 30 mg/kg, po by rotorod test; assay type: organism-based; design: dose 30 mg/kg, route oral; details: in vivo; procedure, shortened: as §5
[33] = Oral bioavailability in Sprague-Dawley rat at 1 mg/kg; assay type: ADME, organism-based; details: in vivo; procedure, shortened: as §3
[34] = Inhibition of GABA gated chloride channel in rat cortex by radioligand binding assay
Cannabinoid receptor 1 [35] = target: T1, Cannabinoid receptor 1; assay: Agonist activity at human CB1 receptor expressed in Sf9 cells by [35S]-GTPgammaS binding assay relative to control; assay type: functional

Structure (SMILES): Cc1nc(N2CCN(C)CC2)c2nc(-c3ccccc3Cl)n([C@H](C)CO)c2n1
- pKa [1]: 7.5
- Drug excretion [2]: metabolite_detected
- inhibition (Rattus norvegicus [3]): Active
- metabolised (CYP3A4): 80%
- Activity (Cytochrome P450 2C9): Not Active
- inhibition (Rattus norvegicus [4]): inactive
- solubility [5]: 1800 µg/mL (≈ 4490 µM)
- Activity (Cytochrome P450 3A4): Not Active
- half-life [6]: 1.7 h
- clearance [7]: 32 mL/min/kg
- inhibition (Rattus norvegicus [8]): Active
- Vd [9]: 6 L/kg
- Activity (Cytochrome P450 2D6): Not Active
- metabolised at 0.5 h, 2 µM [10]: 42%
- Cmax [11]: 43 ng/mL
- AUC [12]: 514 ng·h/mL
- inhibition (Rattus norvegicus [13]): Active
- EC50 (Cannabinoid receptor 1 [14]): > 100000 nM
- Vd [15]: 4 L/kg
- Drug excretion [16]: metabolite_detected
- metabolised (CYP2C9): 80%
- half-life [17]: 2.3 h
- metabolised (CYP1A2): 80%
- metabolised at 0.5 h, 2 µM [18]: 22%
- logP [19]: 3.1
- Drug excretion [20]: metabolite_detected
- clearance [21]: 38 mL/min/kg
- permeability (MDCK): impermeable
- Drug excretion [22]: metabolite_detected
- inhibition (Rattus norvegicus [23]): 20%
- Cmax [24]: 87 ng/mL
- AUC [25]: 437 ng·h/mL
- Activity (Cytochrome P450 1A2): Not Active
- metabolised at 0.5 h, 2 µM [26]: 50%
- ED50 (Rattus norvegicus [27]): 0.16 mg/kg
- bioavailability [28]: 23%
- Efficacy (Cannabinoid receptor 2 [29]): 81.8%
- EC50 (Cannabinoid receptor 2 [30]): 22.4 nM
- Activity (Rattus norvegicus [31]): Toxic
- Activity (Rattus norvegicus [32]): Toxic
- bioavailability [33]: 38%

Structure (SMILES): Cc1nc(N2CCN(C)CC2)c2nc(-c3ccccc3Cl)n(C3CCOCC3)c2n1 [LY2828360]
- pKa [1]: 7.2
- solubility [5]: 100 µg/mL (≈ 234 µM)
- logP [19]: 3.2
- inhibition (Rattus norvegicus [23]): 85%
- bioavailability [28]: 76%
- Ki [34]: 2200 nM

Structure (SMILES): Cc1nc(N2CCN(C)CC2)c2nc(-c3ccccc3Cl)n([C@@H](C)CO)c2n1
- metabolised at 0.5 h, 2 µM [10]: 60%
- EC50 (Cannabinoid receptor 1 [14]): > 100000 nM
- metabolised at 0.5 h, 2 µM [18]: 11%
- metabolised at 0.5 h, 2 µM [26]: 79%
- Efficacy (Cannabinoid receptor 2 [29]): 96.5%
- EC50 (Cannabinoid receptor 2 [30]): 12.5 nM

Structure (SMILES): COC(=O)NCCn1c(-c2ccccc2Cl)nc2c(N3CCN(C)CC3)nc(C)nc21
- metabolised at 0.5 h, 2 µM [10]: 62%
- metabolised at 0.5 h, 2 µM [18]: 14%
- metabolised at 0.5 h, 2 µM [26]: 25%

Structure (SMILES): CCN1CCN(c2nc(C)nc3c2nc(-c2ccccc2Cl)n3CCCOC)CC1
- metabolised at 0.5 h, 2 µM [10]: 99%
- EC50 (Cannabinoid receptor 1 [14]): 1380 nM
- metabolised at 0.5 h, 2 µM [18]: 36%
- Efficacy (Cannabinoid receptor 1 [35]): 25.7%
- metabolised at 0.5 h, 2 µM [26]: 71%
- Efficacy (Cannabinoid receptor 2 [29]): 96.5%
- EC50 (Cannabinoid receptor 2 [30]): 4.3 nM
